For orientation: IC50 means the midpoint of a concentration-inhibition curve. Read a high IC50 as a need for much substance. By inhibition in vivo is commonly meant the drop in the measured response relative to a control, in per cent.

In brackets after ≈: the same amount, converted by molar mass.

The subject of one data set is Plasmodium falciparum. As to the kind of experiment: Antiplasmodial activity against Plasmodium falciparum FcB1/columbia infected in human erythrocytes. The data set is classed as functional, organism-based.
Conditions: not given
In a few lines: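 Blood stages cultured in human erythrocytes in RPMI 1640 with 5% human serum (Trager–Jensen, modified). Cultures were synchronized every 48 h by 5% D-sorbitol lysis. IC50 is the concentration giving 50% inhibition of parasite growth, with chloroquine as the control drug.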
Regarding `COc1cc(OC)c2c(c1)O/C(=C\c1ccc(F)cc1)C2=O`, 86.7 µM corresponded to half-maximal inhibition (IC50). In other words, the double-digit micromolar range.
The same measure, in the same setting: under `Cc1ccc(/C=C2\Oc3cc(O)cc(O)c3C2=O)cc1` stands 63.4 µM; under `COc1cc2c(c(OC)c1)C(=O)/C(=C/c1cc(C)c(C)cc1C)N2`, 5.6 µM.
In turn, `CCc1ccccc1/C=C1\Oc2cc(OC)cc(OC)c2C1=O` yielded an IC50 of 21 µM.
The same measure, in the same setting: under `COc1cc(OC)c2c(c1)O/C(=C\c1ccc(C(C)(C)C)cc1)C2=O` stands 13.3 µM.
The same measure, in the same setting: as for `CCCCc1ccc(/C=C2\Oc3cc(OC)cc(OC)c3C2=O)cc1`, the figure is 11.8 µM.
On the same count and under the same terms, under `COc1cc(OC)c2c(c1)O/C(=C\c1ccc(Br)cc1)C2=O` stands 49.8 µM; under `COc1cc(OC)c2c(c1)O/C(=C\c1ccc(-c3ccccc3)cc1)C2=O`, 234 µM; under `COc1cc(OC)c2c(c1)O/C(=C\c1ccc(-c3ccncc3)cc1)C2=O`, 85 µM.
With `COc1cc2c(c(OC)c1)C(=O)/C(=C/c1ccc(Br)cc1)N2`, the IC50 came to 49.8 µM.
Still for that read-out and setting: as for `COc1cc2c(c(OC)c1)C(=O)/C(=C/c1ccccc1Cl)N2`, the figure is 9.9 µM.
`COc1cc2c(c(OC)c1)C(=O)/C(=C/c1cc(Cl)ccc1Cl)N2` displayed an IC50 of 8.4 µM.
As to `CCc1ccccc1/C=C1\Nc2cc(OC)cc(OC)c2C1=O`, the IC50 amounted to 12.8 µM.
Same read-out and setting: as for `COc1cc2c(c(OC)c1)C(=O)/C(=C/c1c(C)cccc1C)N2`, the figure is 9.1 µM; as for `COc1cc2c(c(OC)c1)C(=O)/C(=C/c1ccc(C)cc1C)N2`, 3.6 µM; as for `COc1cc2c(c(OC)c1)C(=O)/C(=C/c1c(C)c(C)cc(C)c1C)N2`, 8.9 µM.
Still for that read-out and setting: under `COc1cc2c(c(OC)c1)C(=O)/C(=C/c1ccc(C(C)C)cc1)N2` stands 4.4 µM; under `COc1cc2c(c(OC)c1)C(=O)/C(=C/c1ccc(C(C)(C)C)cc1)N2`, 7.2 µM; under `CCCCc1ccc(/C=C2\Nc3cc(OC)cc(OC)c3C2=O)cc1`, 4.1 µM.
Compound `C#Cc1ccc(/C=C2\Nc3cc(OC)cc(OC)c3C2=O)cc1` had an IC50 of 13.4 µM.
Same read-out and setting: as for `COc1ccc(/C=C2\Nc3cc(OC)cc(OC)c3C2=O)c(OC)c1`, the figure is 5 µM; as for `COc1cc(OC)c(/C=C2\Nc3cc(OC)cc(OC)c3C2=O)c(OC)c1`, 1.9 µM.
The same measure, in the same setting: under `COc1cc2c(c(OC)c1)C(=O)/C(=C/c1cc(OC)c(OC)c(OC)c1)N2` stands 1.9 µM.
Same read-out and setting: as for `COc1cc2c(c(OC)c1)C(=O)/C(=C/c1ccc(SC)cc1)N2`, the figure is 6.7 µM; as for `COc1cc2c(c(OC)c1)C(=O)/C(=C/c1ccc(N3CCOCC3)cc1)N2`, 8.9 µM; as for `COc1cc2c(c(OC)c1)C(=O)/C(=C/c1ccc(N(C)C)cc1)N2`, 3.7 µM.
`CCc1ccc(/C=C2\Oc3cc(O)ccc3C2=O)cc1` gave an IC50 of 28 µM.
On the same count and under the same terms, as for `CCc1ccc(/C=C2\Nc3cc(OC)cc(OC)c3C2=O)cc1`, the figure is 1 µM; as for `COc1cc2c(c(OC)c1)C(=O)/C(=C/c1ccc(Cl)cc1)N2`, 17 µM.
On the same count and under the same terms, under `COc1cc2c(c(OC)c1)C(=O)/C(=C/c1c(F)cccc1Cl)N2` stands 9 µM; under `COc1cc(OC)c2c(c1)O/C(=C\c1ccccc1)C2=O`, 60.3 µM; under `CCc1ccccc1/C=C1\Oc2cc(O)cc(O)c2C1=O`, 114 µM.
The same measure, in the same setting: as for `O=C1/C(=C/c2ccccc2)Oc2cc(O)cc(O)c21`, the figure is 94.5 µM; as for `O=C1/C(=C/c2ccc(O)cc2)Oc2cc(O)ccc21`, 130 µM.
`COc1ccc(/C=C2\Oc3cc(OC)cc(OC)c3C2=O)cc1` [4,4',6-TRIMETHOXY-AURONE] came in with an IC50 of 11 µM.

The subject of the next data set is Mus musculus. Briefly: Toxicity against CD mouse at 20 mg/kg, ip qd for 4 days. The data set is classed as organism-based. The arrangement: dose 20 mg/kg, route intraperitoneal. The note with it: in vivo, 96 h.
Turning to `CCc1ccc(/C=C2\Nc3cc(OC)cc(OC)c3C2=O)cc1`, the Activity entry is reported as “Non-toxic”.

A further data set concerns Plasmodium vinckei petteri. As to the kind of experiment: Antimalarial activity against Plasmodium vinckei petteri infected in CD mice (Mus musculus) assessed as inhibition of parasitaemia at 1 mg/kg, intraperitoneal daily for 4 days measured on day 5. Format: functional. The note with it: ip. The gist of the method: (§1)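 Four-day suppressive test: female CD mice (mean body weight 20 2 g) infected with 10⁶ P. vinckei petteri-infected red blood cells in RPMI on day 0. Groups of five treated intraperitoneally days 0–3 at 1, 10 or 20 mg/kg/day. Controls received RPMI alone or chloroquine (1 and 10 mg/kg). Giemsa-stained tail-blood smears, at least 5000 erythrocytes counted. Inhibition % = (control − treated parasitaemia)/control × 100.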
For the compound `CCc1ccc(/C=C2\Nc3cc(OC)cc(OC)c3C2=O)cc1`, the inhibition in vivo at 1 mg/kg stood at 3%.
The same measure, in the same setting: as for `CCN(CC)CCCC(C)Nc1ccnc2cc(Cl)ccc12` (stereo not drawn) [CHLOROQUINE], the figure is 0%.

The subject of the next data set is Plasmodium vinckei petteri. Briefly: Antimalarial activity against Plasmodium vinckei petteri infected in CD mice (Mus musculus) assessed as inhibition of parasitaemia at 10 mg/kg, intraperitoneal daily for 4 days measured on day 5. The data set is classed as functional. The note with it: ip. The gist of the method:
as §1
With `CCc1ccc(/C=C2\Nc3cc(OC)cc(OC)c3C2=O)cc1`, the inhibition in vivo at 10 mg/kg is 17%.
Still for that read-out and setting: under `CCN(CC)CCCC(C)Nc1ccnc2cc(Cl)ccc12` (stereo not drawn) [CHLOROQUINE] stands 100%.

For another data set, the system named is Plasmodium vinckei petteri. As to the kind of experiment: Antimalarial activity against Plasmodium vinckei petteri infected in CD mice (Mus musculus) assessed as inhibition of parasitaemia at 20 mg/kg, intraperitoneal daily for 4 days measured on day 5. The data set is classed as functional. The note with it: ip. In a few lines:
as §1
For the compound `CCc1ccc(/C=C2\Nc3cc(OC)cc(OC)c3C2=O)cc1`, the inhibition in vivo at 20 mg/kg was found to be 0%.

The test system of a further data set is Plasmodium vinckei petteri. As to the kind of experiment: Antimalarial activity against Plasmodium vinckei petteri infected in CD mice (Mus musculus) assessed as inhibition of parasitaemia dosed daily for 4 days measured on day 5. The data set is classed as functional.
Conditions: not given
The gist of the method: as §1
With `CCc1ccc(/C=C2\Nc3cc(OC)cc(OC)c3C2=O)cc1`, the ED50 is greater than 20 mg/kg.
Still for that read-out and setting: under `CCN(CC)CCCC(C)Nc1ccnc2cc(Cl)ccc12` (stereo not drawn) [CHLOROQUINE] stands 5000 µg/mL (≈ 15.6 mM).

These data come from ChEMBL document CHEMBL1212855, “1-Azaaurones derived from the naturally occurring aurones as potential antimalarial drugs” (Bioorg Med Chem, 2010).
